From ChEMBL document CHEMBL3085754, “Clicking 3'-azidothymidine into novel potent inhibitors of human immunodeficiency virus” (J Med Chem, 2013) come the findings set out here.

Each structure is given as a SMILES string. Calls of active or inactive are those of the source. The calls are words filed in the database; no cut-off is given here.

The target in series [1] is Human immunodeficiency virus type 1 reverse transcriptase (Human immunodeficiency virus 1, UniProt Q72547). The experiment in a line: Inhibition of HIV1 reverse transcriptase-mediated [H3]TTP incorporation into poly(rA)-oligo(dT)16 DNA preincubated for 5 mins prior to primer/template and substrate addition by liquid scintillation spectrometric analysis. In outline: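 10 nM wt HIV-1 RT preincubated 5 min with inhibitor in DMSO (1% final), then 40 nM poly(rA)-oligo(dT)16 and 10 μM [3H]TTP added. Buffer 50 mM Tris-HCl pH 8.0, 60 mM KCl, 10 mM MgCl2; 20 min at 37°C. Quenched with cold 10% TCA/20 mM pyrophosphate, glass-fibre filtered, washed with TCA and ethanol, incorporation counted by liquid scintillation.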

Series [2] concerns Human immunodeficiency virus 1. The series is described as follows: Ratio of EC50 for AZT-resistant Human immunodeficiency virus 1 to EC50 for wild type Human immunodeficiency virus 1 expressing p24. Format: functional.
For series [3], the system named is Human immunodeficiency virus 1. The experiment in a line: Antiviral activity against Human immunodeficiency virus 1 3B infected in human CEM-SS cells assessed as inhibition of virus-induced cytopathic effect at 10 uM after 6 days by MTS assay relative to control. Format: functional. The following applies: 144 h.
The nature of series [4]: Therapeutic index, ratio of CC50 for human CEM-SS cells to EC50 for Human immunodeficiency virus 1 3B. Conditions: read-out: Ratio CC50/EC50. Format: cell-based.
In series [5] the test system is Human immunodeficiency virus 1. The experiment in a line: Antiviral activity against Human immunodeficiency virus 1 3B infected in human CEM-SS cells assessed as inhibition of virus-induced cytopathic effect after 6 days by MTS assay. Format: functional, organism-based. The following applies: 144 h. (Protection from cytopathic effect is a common read-out in antiviral testing.)

The subject of series [6] is Human immunodeficiency virus 1. The series is described as follows: Antiviral activity against NNRTI-resistant Human immunodeficiency virus 1. Format: functional, organism-based.
The test system of series [7] is Human immunodeficiency virus 1. The experiment in a line: Antiviral activity against wild type Human immunodeficiency virus 1 expressing p24 infected in human HeLa P4/R5 cells preincubated for 16 hrs prior to virus infection measured after 48 hrs by beta-galactosidase-based single replication cycle assay. Conditions: for EC50: Human immunodeficiency virus 1, P4/R5. Format: functional, organism-based. In outline: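 P4R5 indicator cells express CD4, CXCR4, CCR5 and an HIV LTR-driven β-galactosidase reporter, and were kept in DMEM/10% FBS with puromycin. Cells were seeded at 5×10^3 per well and exposed to varying drug concentrations for 16 h. They were then inoculated with 25 ng HIV-1 p24 per well. Infection was quantified 48 h post-infection by fluorescence-based β-galactosidase detection.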

In series [8] the test system is CEM-SS. The series is described as follows: Cytotoxicity against human CEM-SS cells assessed as cell viability at 10 uM after 6 days by MTS assay relative to control. Format: cell-based. The following applies: 144 h. (Formazan colour is commonly taken as a measure of viable cells.)
Series [9] deals with Human immunodeficiency virus 1. The experiment in a line: Ratio of EC50 for NNRTI-resistant Human immunodeficiency virus 1 to EC50 for wild type Human immunodeficiency virus 1 expressing p24. The series is classed as functional.
Series [10] relates to CEM-SS. The experiment in a line: (§1) Cytotoxicity against human CEM-SS cells assessed as cell viability after 6 days by MTS assay. Format: cell-based. Conditions: cem-ss, 144 h.
Series [11] has as its system Human immunodeficiency virus 1. The experiment in a line: Antiviral activity against AZT-resistant Human immunodeficiency virus 1 expressing D67N/K70R/T215F/K219Q reverse transcriptase mutation. Format: functional, organism-based.
Series [12] addresses Human immunodeficiency virus type 1 reverse transcriptase (Human immunodeficiency virus 1) (UniProt Q72547). The series is described as follows: Induction of AZT-resistant HIV1 reverse transcriptase assessed as rate of ATP-mediated excision of chain-terminating nucleotides by phosphorimaging analysis. In outline:
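5'-32P-labelled DNA primer annealed 1:1.5 to 40-nt RNA template, then chain-terminated with AZT-TP or the triphosphate analogue. AZT-resistant RT and terminated template/primer (2:1) in 50 mM Tris-HCl pH 8.0, 50 mM KCl. Started with 6 mM MgCl2 and 3 mM pyrophosphatase-pretreated ATP, 37°C. Stopped at timed points with formamide/EDTA dye and resolved by denaturing gel.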

Series [13] has the same target. The experiment in a line: Binding affinity to HIV1 reverse transcriptase assessed as compound-terminated template/primer translocation from N-site to P-site of enzyme preincubated for 20 mins prior to TTP addition measured after 10 mins by gel electrophoretic analysis. In outline: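 50 nM 32P-labelled primer/RNA template with 300 nM RT in 120 mM Na cacodylate pH 7.0, 20 mM NaCl, 6 mM MgCl2 and 100 μM AZT-TP or triphosphate analogue, 20 min at 37°C, for chain-terminator incorporation. Varying TTP then added for 10 min, followed by 500 μM Fe(NH4)2SO4 cleavage. Products resolved by denaturing gel electrophoresis.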

The nature of series [14]: as §1. Format: cell-based. Conditions: CEM-SS cells.
Series [15] addresses Human immunodeficiency virus type 1 reverse transcriptase (Human immunodeficiency virus 1) (UniProt Q72547). The series is described as follows: Binding affinity to HIV1 reverse transcriptase assessed as compound incorporation into DNA by primer extension assay.

Take `Cc1cn([C@H]2C[C@H](n3nncc3-c3cc4ccccc4c4ccccc34)[C@@H](COP(=O)(O)OP(=O)(O)OP(=O)(O)O)O2)c(=O)[nH]c1=O`: the IC50 (in general, the midpoint of a concentration-inhibition curve) in [1] came to 11.8 µM. This counts as double-digit micromolar.

As for `Cc1cn([C@H]2C[C@H](n3nncc3-c3cccc4ccccc34)[C@@H](CO)O2)c(=O)[nH]c1=O`, the “Ratio EC50” value in [2] was 9; in series [9], 0.6. Moreover, the inhibition (commonly the drop in the measured response relative to a control, in per cent) at 10 µM in series [3] was 83%. Also, the selectivity ratio in series [4] was determined as 910. Besides, the EC50 (as a rule, the concentration needed to bring the measured effect to its halfway point) was found to be 0.067 µM in series [5], 0.6 µM in series [6], 1 µM in series [7] and 9.1 µM in series [11]. Moreover, the Activity entry is “Dose-dependent effect” in [7] and 100% in series [8]. Moreover, the CC50 (as a rule, the concentration at which the toxic effect on the cells reaches its halfway point) in [10] was 61 µM.

On to `Cc1cn([C@H]2C[C@H](N=[N+]=[N-])[C@@H](CO)O2)c(=O)[nH]c1=O` [ZIDOVUDINE], for which, in series [12], the Activity stood at 0.024 min⁻¹. Besides, the outcome in [13] was Active. In addition, the EC50 was determined as 0.0053 µM in series [5], 0.12 µM in [6], 0.14 µM in series [7] and 7.9 µM in series [11]. The CC50 at 144 h in series [14] was above 1 µM.

Regarding `Cc1cn([C@H]2C[C@H](n3nncc3-c3cccc4ccccc34)[C@@H](COP(=O)(O)OP(=O)(O)OP(=O)(O)O)O2)c(=O)[nH]c1=O`, in series [12], the Activity was 0.0126 min⁻¹. For the same compound, in series [13], the result was Active. The IC50 in series [1] was 3.7 µM.

As to `Cc1cn([C@H]2C[C@H](O)[C@@H](COP(=O)(O)OP(=O)(O)OP(=O)(O)O)O2)c(=O)[nH]c1=O`, the result in [15] was Active.
